From ChEMBL document CHEMBL1275272, “Synthesis, characterization and antimicrobial activity of some disubstituted 1,3,4-oxadiazoles carrying 2-(aryloxymethyl)phenyl moiety” (2010)
Values after ≈ are worked out from the molar mass of the structure shown.

Assays:
Type in all cases: functional
Talaromyces marneffei = assay: Antifungal activity against Penicillium marneffei after 16 to 18 hrs by serial dilution method; conditions: for MIC: Talaromyces marneffei
How it was run: (§1)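 The test compound was dissolved in DMF and serially diluted. A standard drop of the prepared microbial culture was added to each dilution, and tubes were incubated at 37 °C for 16–18 h. MIC was taken as the highest dilution that stayed clear with no visible turbidity.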

Aspergillus fumigatus = assay: Antifungal activity against Aspergillus fumigatus after 16 to 18 hrs by serial dilution method; conditions: for MIC: Aspergillus fumigatus
Escherichia coli = assay: Antibacterial activity against Escherichia coli after 16 to 18 hrs by serial dilution method; conditions: for MIC: Escherichia coli; how it was run: as §1
Pseudomonas aeruginosa = assay: Antibacterial activity against Pseudomonas aeruginosa after 16 to 18 hrs by serial dilution method; conditions: for MIC: Pseudomonas aeruginosa; how it was run: as §1
Aspergillus flavus = assay: Antifungal activity against Aspergillus flavus after 16 to 18 hrs by serial dilution method; conditions: for MIC: Aspergillus flavus; how it was run: as §1
[1] = system: Trichophyton mentagrophytes; assay: Antifungal activity against Trichophyton mentagrophytes after 16 to 18 hrs by serial dilution method; conditions: for MIC: Trichophyton mentagrophytes
Klebsiella pneumoniae = assay: Antibacterial activity against Klebsiella pneumoniae after 16 to 18 hrs by serial dilution method; conditions: for MIC: Klebsiella pneumoniae
Staphylococcus aureus = assay: Antibacterial activity against Staphylococcus aureus after 16 to 18 hrs by serial dilution method; conditions: for MIC: Staphylococcus aureus; how it was run: as §1

| SMILES | MIC (Talaromyces marneffei) [mg/L] | MIC (Aspergillus fumigatus) [mg/L] | MIC (Escherichia coli) [mg/L] | MIC (Pseudomonas aeruginosa) [mg/L] | MIC (Aspergillus flavus) [mg/L] | MIC [1] [mg/L] | MIC (Klebsiella pneumoniae) [mg/L] | MIC (Staphylococcus aureus) [mg/L] | inhibition zone (IZ) (Talaromyces marneffei) [mm] | inhibition zone (IZ) (Aspergillus fumigatus) [mm] | inhibition zone (IZ) (Escherichia coli) [mm] | inhibition zone (IZ) (Pseudomonas aeruginosa) [mm] | inhibition zone (IZ) (Aspergillus flavus) [mm] | inhibition zone (IZ) [1] [mm] | inhibition zone (IZ) (Klebsiella pneumoniae) [mm] | inhibition zone (IZ) (Staphylococcus aureus) [mm] |
| --- | --- | --- | --- | --- | --- | --- | --- | --- | --- | --- | --- | --- | --- | --- | --- | --- |
| Cc1ccc(OCc2ccccc2-c2nnc(SCc3ccc(Cl)cc3)o2)cc1 | 12.5 (≈ 29.6 µM) | 12.5 (≈ 29.6 µM) | 12.5 (≈ 29.6 µM) | 12.5 (≈ 29.6 µM) | 12.5 (≈ 29.6 µM) | 12.5 (≈ 29.6 µM) | 12.5 (≈ 29.6 µM) | 12.5 (≈ 29.6 µM) | 11 | 11 | 11 | 11 | 11 | 11 | 11 | 11 |
| Cc1ccc(OCc2ccccc2-c2nnc(-c3cccc4ncccc34)o2)cc1 | 25 (≈ 63.5 µM) | 25 (≈ 63.5 µM) | 25 (≈ 63.5 µM) | 25 (≈ 63.5 µM) | 25 (≈ 63.5 µM) | 25 (≈ 63.5 µM) | 25 (≈ 63.5 µM) | 25 (≈ 63.5 µM) | <10 | <10 | <10 | <10 | <10 | <10 | <10 | <10 |
| Cc1ccc(OCc2ccccc2-c2nnc(SCc3ccc(Cl)cc3Cl)o2)cc1 | 6.25 (≈ 13.7 µM) | 6.25 (≈ 13.7 µM) | 6.25 (≈ 13.7 µM) | 6.25 (≈ 13.7 µM) | 6.25 (≈ 13.7 µM) | 6.25 (≈ 13.7 µM) | 6.25 (≈ 13.7 µM) | 6.25 (≈ 13.7 µM) | 16 | 16 | 16 | 16 | 16 | 16 | 16 | 16 |
| CCSc1nnc(-c2ccccc2COc2ccccc2C)o1 | 25 (≈ 76.6 µM) | 25 (≈ 76.6 µM) | 25 (≈ 76.6 µM) | 25 (≈ 76.6 µM) | 25 (≈ 76.6 µM) | 25 (≈ 76.6 µM) | 25 (≈ 76.6 µM) | 25 (≈ 76.6 µM) | <10 | <10 | <10 | <10 | <10 | <10 | <10 | <10 |
| Cc1ccccc1OCc1ccccc1-c1nn(CNc2ccc(Cl)cc2C(=O)C(F)(F)F)c(=S)o1 | 25 (≈ 46.8 µM) | 25 (≈ 46.8 µM) | 25 (≈ 46.8 µM) | 25 (≈ 46.8 µM) | 25 (≈ 46.8 µM) | 25 (≈ 46.8 µM) | 25 (≈ 46.8 µM) | 25 (≈ 46.8 µM) | <10 | <10 | <10 | <10 | <10 | <10 | <10 | <10 |
| Cc1ccc(Cl)c(NCn2nc(-c3ccccc3COc3ccccc3C)oc2=S)c1 | 25 (≈ 55.3 µM) | 25 (≈ 55.3 µM) | 25 (≈ 55.3 µM) | 25 (≈ 55.3 µM) | 25 (≈ 55.3 µM) | 25 (≈ 55.3 µM) | 25 (≈ 55.3 µM) | 25 (≈ 55.3 µM) | <10 | <10 | <10 | <10 | <10 | <10 | <10 | <10 |
| Cc1ccc(OCc2ccccc2-c2nnc(-c3cc(C)cc(C)c3)o2)cc1 | 12.5 (≈ 33.7 µM) | 12.5 (≈ 33.7 µM) | 12.5 (≈ 33.7 µM) | 12.5 (≈ 33.7 µM) | 12.5 (≈ 33.7 µM) | 12.5 (≈ 33.7 µM) | 12.5 (≈ 33.7 µM) | 12.5 (≈ 33.7 µM) | 11 | 11 | 11 | 11 | 11 | 11 | 11 | 11 |
| O=C(O)c1cn(C2CC2)c2cc(N3CCNCC3)c(F)cc2c1=O [CIPROFLOXACIN] | – | – | – | – | – | – | 1.56 (≈ 4.71 µM) | – | – | – | – | 25 | – | – | 22 | 30 |
| Cc1ccc(OCc2ccccc2-c2nnc(-c3cccnc3Cl)o2)cc1 | – | – | 12.5 (≈ 33.1 µM) | 12.5 (≈ 33.1 µM) | – | – | 12.5 (≈ 33.1 µM) | 12.5 (≈ 33.1 µM) | – | – | 11 | 11 | – | – | 11 | 11 |
| Cc1ccccc1OCc1ccccc1-c1nnc(-c2cccnc2Cl)o1 | – | – | 12.5 (≈ 33.1 µM) | 12.5 (≈ 33.1 µM) | – | – | 12.5 (≈ 33.1 µM) | 12.5 (≈ 33.1 µM) | – | – | 11 | 11 | – | – | 11 | 11 |

The next lines start with results.

| MIC (Talaromyces marneffei) [mg/L] | MIC (Aspergillus fumigatus) [mg/L] | MIC (Escherichia coli) [mg/L] | MIC (Pseudomonas aeruginosa) [mg/L] | MIC (Aspergillus flavus) [mg/L] | MIC [1] [mg/L] | MIC (Klebsiella pneumoniae) [mg/L] | MIC (Staphylococcus aureus) [mg/L] | SMILES | inhibition zone (IZ) (Talaromyces marneffei) [mm] | inhibition zone (IZ) (Aspergillus fumigatus) [mm] | inhibition zone (IZ) (Escherichia coli) [mm] | inhibition zone (IZ) (Pseudomonas aeruginosa) [mm] | inhibition zone (IZ) (Aspergillus flavus) [mm] | inhibition zone (IZ) [1] [mm] | inhibition zone (IZ) (Klebsiella pneumoniae) [mm] | inhibition zone (IZ) (Staphylococcus aureus) [mm] |
| --- | --- | --- | --- | --- | --- | --- | --- | --- | --- | --- | --- | --- | --- | --- | --- | --- |
| 25 (≈ 73 µM) | 25 (≈ 73 µM) | 25 (≈ 73 µM) | 25 (≈ 73 µM) | 25 (≈ 73 µM) | 25 (≈ 73 µM) | 25 (≈ 73 µM) | 25 (≈ 73 µM) | Cc1ccc(OCc2ccccc2-c2nnc(-c3ccccc3)o2)cc1 | <10 | <10 | <10 | <10 | <10 | <10 | <10 | <10 |
| 25 (≈ 64.4 µM) | 25 (≈ 64.4 µM) | 25 (≈ 64.4 µM) | 25 (≈ 64.4 µM) | 25 (≈ 64.4 µM) | 25 (≈ 64.4 µM) | 25 (≈ 64.4 µM) | 25 (≈ 64.4 µM) | Cc1ccc(OCc2ccccc2-c2nnc(SCc3ccccc3)o2)cc1 | <10 | <10 | <10 | <10 | <10 | <10 | <10 | <10 |
| 6.25 (≈ 14.5 µM) | 6.25 (≈ 14.5 µM) | 6.25 (≈ 14.5 µM) | 6.25 (≈ 14.5 µM) | 6.25 (≈ 14.5 µM) | 6.25 (≈ 14.5 µM) | 6.25 (≈ 14.5 µM) | 6.25 (≈ 14.5 µM) | COc1cc(-c2nnc(-c3ccccc3COc3ccccc3C)o2)cc(OC)c1OC | 16 | 16 | 16 | 16 | 16 | 16 | 16 | 16 |
| 6.25 (≈ 17.3 µM) | 6.25 (≈ 17.3 µM) | 6.25 (≈ 17.3 µM) | 6.25 (≈ 17.3 µM) | 6.25 (≈ 17.3 µM) | 6.25 (≈ 17.3 µM) | 6.25 (≈ 17.3 µM) | 6.25 (≈ 17.3 µM) | Cc1ccccc1OCc1ccccc1-c1nnc(-c2ccccc2F)o1 | 16 | 16 | 16 | 16 | 16 | 16 | 16 | 16 |
| 6.25 | 6.25 | – | – | 3.12 | 3.12 | – | – | Cc1cc(C2CCCCC2)n(O)c(=O)c1.NCCO [CICLOPIROX OLAMINE] | 20 | 25 | – | – | 25 | 27 | – | – |
| 6.25 (≈ 14.5 µM) | 6.25 (≈ 14.5 µM) | 6.25 (≈ 14.5 µM) | 6.25 (≈ 14.5 µM) | 12.5 (≈ 28.9 µM) | 12.5 (≈ 28.9 µM) | 6.25 (≈ 14.5 µM) | 6.25 (≈ 14.5 µM) | COc1cc(-c2nnc(-c3ccccc3COc3cccc(C)c3)o2)cc(OC)c1OC | 16 | 16 | 16 | 16 | 11 | 11 | 16 | 16 |
| 25 (≈ 45.1 µM) | 25 (≈ 45.1 µM) | 25 (≈ 45.1 µM) | 25 (≈ 45.1 µM) | 25 (≈ 45.1 µM) | 25 (≈ 45.1 µM) | 25 (≈ 45.1 µM) | 25 (≈ 45.1 µM) | O=C(c1cc(Cl)ccc1NCn1nc(-c2ccccc2COc2ccc(Cl)cc2)oc1=S)C(F)(F)F | <10 | <10 | <10 | <10 | <10 | <10 | <10 | <10 |
| 6.25 (≈ 13.1 µM) | 6.25 (≈ 13.1 µM) | 6.25 (≈ 13.1 µM) | 6.25 (≈ 13.1 µM) | 6.25 (≈ 13.1 µM) | 6.25 (≈ 13.1 µM) | 6.25 (≈ 13.1 µM) | 6.25 (≈ 13.1 µM) | Clc1ccc(OCc2ccccc2-c2nnc(SCc3ccc(Cl)cc3Cl)o2)cc1 | 16 | 16 | 16 | 16 | 16 | 16 | 16 | 16 |
| – | – | 12.5 (≈ 33.1 µM) | 12.5 (≈ 33.1 µM) | – | – | 12.5 (≈ 33.1 µM) | 12.5 (≈ 33.1 µM) | Cc1cccc(OCc2ccccc2-c2nnc(-c3cccnc3Cl)o2)c1 | – | – | 11 | 11 | – | – | 11 | 11 |
| – | – | 12.5 (≈ 31.4 µM) | 12.5 (≈ 31.4 µM) | – | – | 12.5 (≈ 31.4 µM) | 12.5 (≈ 31.4 µM) | Clc1ccc(OCc2ccccc2-c2nnc(-c3cccnc3Cl)o2)cc1 | – | – | 11 | 11 | – | – | 11 | 11 |
